Reference: ChEMBL document CHEMBL3098105, “7,7'-Diazaindirubin--a small molecule inhibitor of casein kinase 2 in vitro and in cells” (Bioorg Med Chem, 2014)
The source made the active and inactive calls. No cut-off for these calls is given here.

What was measured:
[1] = molecular target: Dual specificity mitogen-activated protein kinase kinase 6 (Homo sapiens) (UniProt P52564); assay: Inhibition of human MKK6 assessed as residual activity at 1 uM relative to control
MCF7 = assay: Cell cycle arrest in human MCF7 cells assessed as accumulation at G2/M phase at 0.5 uM after 24 hrs using propidium iodide staining by FACS analysis (reference value: 22.13%); type: functional
[2] = molecular target: MAP kinase-activated protein kinase 2 (Homo sapiens) (UniProt P49137); assay: Inhibition of human MAPKAP-K2 assessed as residual activity at 1 uM relative to control
Sequence of MAP kinase-activated protein kinase 2 (Homo sapiens) (P49137 whole entry, looked up): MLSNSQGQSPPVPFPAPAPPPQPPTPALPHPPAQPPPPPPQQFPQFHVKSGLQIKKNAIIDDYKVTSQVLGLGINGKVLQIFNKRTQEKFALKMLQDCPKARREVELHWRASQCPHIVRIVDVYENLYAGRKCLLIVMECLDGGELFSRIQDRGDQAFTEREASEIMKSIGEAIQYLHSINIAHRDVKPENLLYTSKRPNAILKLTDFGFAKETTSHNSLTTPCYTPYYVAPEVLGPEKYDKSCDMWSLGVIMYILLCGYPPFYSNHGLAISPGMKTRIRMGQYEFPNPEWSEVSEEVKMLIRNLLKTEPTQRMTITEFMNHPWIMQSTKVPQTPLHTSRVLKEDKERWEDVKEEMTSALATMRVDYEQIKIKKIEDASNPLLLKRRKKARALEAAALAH

[3] = molecular target: Glycogen synthase kinase-3 beta (Homo sapiens) (UniProt P49841); assay: Inhibition of human GSK3beta assessed as residual activity at 1 uM relative to control
Sequence of Glycogen synthase kinase-3 beta (Homo sapiens) (P49841 whole entry, looked up): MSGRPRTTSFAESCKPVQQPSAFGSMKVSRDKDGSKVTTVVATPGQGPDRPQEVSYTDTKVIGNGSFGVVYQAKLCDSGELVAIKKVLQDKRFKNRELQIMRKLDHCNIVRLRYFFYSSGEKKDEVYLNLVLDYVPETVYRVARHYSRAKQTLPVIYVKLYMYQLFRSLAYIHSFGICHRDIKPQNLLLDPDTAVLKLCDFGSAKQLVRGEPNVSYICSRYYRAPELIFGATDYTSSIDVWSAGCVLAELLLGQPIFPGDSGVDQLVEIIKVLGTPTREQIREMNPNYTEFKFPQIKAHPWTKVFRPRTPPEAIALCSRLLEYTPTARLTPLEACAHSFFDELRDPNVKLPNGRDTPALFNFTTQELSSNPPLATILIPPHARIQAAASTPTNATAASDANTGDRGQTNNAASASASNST

[4] = Antiproliferative activity against human NCI-ADR-RES cells after 3 days by sulforhodamine B assay; type: functional; conditions: 72 h
Procedure, shortened: (§1)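 Tested in the NCI 60 cell line panel. GI50 is the concentration giving 50% inhibition of cell growth, and values are the mean of two series of tests.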

BT-549 = assay: Antiproliferative activity against human BT549 cells after 3 days by sulforhodamine B assay; type: functional; conditions: BT-549, 72 h; procedure, shortened: as §1
[5] = molecular target: Serine/threonine-protein kinase Chk2 (Homo sapiens) (UniProt O96017); assay: Inhibition of CHK2 (unknown origin) assessed as residual activity at 10 uM relative to control
Sequence of Serine/threonine-protein kinase Chk2 (Homo sapiens) (O96017 whole entry): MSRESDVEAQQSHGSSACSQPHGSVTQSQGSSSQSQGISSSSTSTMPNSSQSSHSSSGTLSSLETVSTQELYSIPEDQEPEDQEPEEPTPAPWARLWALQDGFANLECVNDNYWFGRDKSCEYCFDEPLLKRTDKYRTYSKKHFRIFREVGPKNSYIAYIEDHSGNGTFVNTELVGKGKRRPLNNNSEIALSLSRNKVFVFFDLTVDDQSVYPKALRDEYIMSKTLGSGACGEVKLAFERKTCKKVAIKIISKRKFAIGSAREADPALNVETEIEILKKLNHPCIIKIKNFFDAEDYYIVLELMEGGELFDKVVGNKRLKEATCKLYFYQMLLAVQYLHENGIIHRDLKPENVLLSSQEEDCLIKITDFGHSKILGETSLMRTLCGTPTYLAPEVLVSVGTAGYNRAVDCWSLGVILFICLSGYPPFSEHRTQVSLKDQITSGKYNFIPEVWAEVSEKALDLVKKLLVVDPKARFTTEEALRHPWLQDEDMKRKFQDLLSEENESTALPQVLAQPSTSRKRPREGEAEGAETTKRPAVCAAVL

[6] = molecular target: Serine/threonine-protein kinase MARK1 (Homo sapiens) (UniProt Q9P0L2); assay: Inhibition of human MARK1 assessed as residual activity at 1 uM relative to control
Sequence of Serine/threonine-protein kinase MARK1 (Homo sapiens) (Q9P0L2 whole entry, looked up): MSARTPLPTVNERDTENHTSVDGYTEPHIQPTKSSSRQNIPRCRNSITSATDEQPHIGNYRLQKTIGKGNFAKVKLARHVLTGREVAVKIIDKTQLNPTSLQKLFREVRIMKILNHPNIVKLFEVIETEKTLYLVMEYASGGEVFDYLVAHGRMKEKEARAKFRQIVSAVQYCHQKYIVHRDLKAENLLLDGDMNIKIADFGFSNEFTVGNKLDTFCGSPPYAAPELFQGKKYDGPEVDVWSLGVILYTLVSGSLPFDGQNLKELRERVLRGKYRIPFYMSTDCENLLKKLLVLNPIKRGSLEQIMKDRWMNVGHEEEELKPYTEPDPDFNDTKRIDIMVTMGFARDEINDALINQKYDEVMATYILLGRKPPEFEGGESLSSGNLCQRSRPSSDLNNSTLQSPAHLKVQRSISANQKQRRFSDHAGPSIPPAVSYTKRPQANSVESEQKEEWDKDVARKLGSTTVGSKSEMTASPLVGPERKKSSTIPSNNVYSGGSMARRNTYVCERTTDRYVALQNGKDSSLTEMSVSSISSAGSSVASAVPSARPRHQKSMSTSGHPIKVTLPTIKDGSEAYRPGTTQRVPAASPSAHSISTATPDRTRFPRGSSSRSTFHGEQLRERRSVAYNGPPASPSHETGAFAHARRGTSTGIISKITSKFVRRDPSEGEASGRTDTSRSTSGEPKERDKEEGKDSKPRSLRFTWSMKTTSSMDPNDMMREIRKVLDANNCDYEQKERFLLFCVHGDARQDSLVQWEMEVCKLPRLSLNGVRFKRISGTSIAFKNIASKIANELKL

[7] = molecular target: Serine/threonine-protein kinase haspin (Homo sapiens) (UniProt Q8TF76); assay: Inhibition of human Haspin assessed as residual activity at 1 uM relative to control
Sequence of Serine/threonine-protein kinase haspin (Homo sapiens) (Q8TF76 whole entry): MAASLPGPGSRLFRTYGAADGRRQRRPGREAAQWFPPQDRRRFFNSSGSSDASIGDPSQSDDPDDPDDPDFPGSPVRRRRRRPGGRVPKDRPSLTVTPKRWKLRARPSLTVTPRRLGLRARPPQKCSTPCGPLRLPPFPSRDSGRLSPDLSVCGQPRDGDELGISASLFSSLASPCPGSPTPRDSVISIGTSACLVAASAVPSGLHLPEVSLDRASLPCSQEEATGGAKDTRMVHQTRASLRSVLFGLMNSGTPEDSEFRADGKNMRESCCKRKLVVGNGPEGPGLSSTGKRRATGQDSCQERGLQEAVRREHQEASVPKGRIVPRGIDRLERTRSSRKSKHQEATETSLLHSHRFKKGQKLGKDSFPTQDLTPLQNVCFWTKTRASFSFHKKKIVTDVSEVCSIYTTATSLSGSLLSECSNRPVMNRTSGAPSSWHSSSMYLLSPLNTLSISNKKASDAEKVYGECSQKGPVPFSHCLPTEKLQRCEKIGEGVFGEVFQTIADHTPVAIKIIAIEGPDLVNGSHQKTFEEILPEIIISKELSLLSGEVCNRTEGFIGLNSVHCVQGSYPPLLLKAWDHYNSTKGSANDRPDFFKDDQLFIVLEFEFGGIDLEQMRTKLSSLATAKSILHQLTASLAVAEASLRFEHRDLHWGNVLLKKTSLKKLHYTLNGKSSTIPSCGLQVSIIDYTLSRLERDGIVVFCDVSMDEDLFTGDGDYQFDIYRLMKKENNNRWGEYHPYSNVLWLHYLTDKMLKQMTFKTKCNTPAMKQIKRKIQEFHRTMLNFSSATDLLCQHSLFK

[8] = molecular target: Proto-oncogene tyrosine-protein kinase Src (Homo sapiens) (UniProt P12931); assay: Inhibition of SRC (unknown origin) assessed as residual activity at 1 uM relative to control
NCI-H322M = assay: Antiproliferative activity against human NCI-H322M cells after 3 days by sulforhodamine B assay; type: functional; conditions: 72 h; procedure, shortened: as §1
[9] = Antiproliferative activity against human LXFL 529L cells after 3 days by SRB assay; type: functional, cell-based; conditions: 72 h
Procedure, shortened: (§2)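 Cells grown at 37 °C, 5% CO2, with 10% heat-inactivated FBS: LXFL529L in RPMI 1640, MCF7 and HT29 in DMEM. Seeded, allowed 24 h growth, then exposed to the drug at various concentrations for 3 days in serum medium. Fixed with TCA for 1 h at 4 °C, stained with 0.4% SRB, eluted in 10 mM Tris pH 10.5, read at 570 nm as % T/C. IC50 taken from dose–response curves of at least three independent experiments.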

[10] = molecular target: Serine/threonine-protein kinase D1 (Homo sapiens) (UniProt Q15139); assay: Inhibition of human PKCmu assessed as residual activity at 1 uM relative to control
[11] = molecular target: Death-associated protein kinase 3 (Homo sapiens) (UniProt O43293); assay: Inhibition of human ZIPK assessed as residual activity at 1 uM relative to control
Sequence of Death-associated protein kinase 3 (Homo sapiens) (O43293 whole entry, looked up): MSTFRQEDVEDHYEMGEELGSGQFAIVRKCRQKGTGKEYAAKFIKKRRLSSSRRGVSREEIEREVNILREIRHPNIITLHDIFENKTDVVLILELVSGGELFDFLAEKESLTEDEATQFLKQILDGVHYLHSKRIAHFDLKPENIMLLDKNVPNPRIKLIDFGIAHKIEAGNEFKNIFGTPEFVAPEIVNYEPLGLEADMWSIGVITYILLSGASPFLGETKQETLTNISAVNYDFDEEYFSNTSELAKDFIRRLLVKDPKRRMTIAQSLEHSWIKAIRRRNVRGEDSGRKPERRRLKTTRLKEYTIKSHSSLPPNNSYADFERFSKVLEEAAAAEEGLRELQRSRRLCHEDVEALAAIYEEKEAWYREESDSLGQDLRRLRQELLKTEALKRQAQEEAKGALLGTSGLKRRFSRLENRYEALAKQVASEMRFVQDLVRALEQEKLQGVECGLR

[12] = molecular target: Calcium/calmodulin-dependent protein kinase type II subunit delta (Homo sapiens) (UniProt Q13557); assay: Inhibition of human CaMK2delta assessed as residual activity at 1 uM relative to control
[13] = molecular target: Cytoplasmic tyrosine-protein kinase BMX (Homo sapiens) (UniProt P51813); assay: Inhibition of human Bmx assessed as residual activity at 1 uM relative to control
[14] = molecular target: Protein kinase C epsilon type (Homo sapiens) (UniProt Q02156); assay: Inhibition of human PKCepsilon assessed as residual activity at 1 uM relative to control
Sequence of Protein kinase C epsilon type (Homo sapiens) (Q02156 whole entry): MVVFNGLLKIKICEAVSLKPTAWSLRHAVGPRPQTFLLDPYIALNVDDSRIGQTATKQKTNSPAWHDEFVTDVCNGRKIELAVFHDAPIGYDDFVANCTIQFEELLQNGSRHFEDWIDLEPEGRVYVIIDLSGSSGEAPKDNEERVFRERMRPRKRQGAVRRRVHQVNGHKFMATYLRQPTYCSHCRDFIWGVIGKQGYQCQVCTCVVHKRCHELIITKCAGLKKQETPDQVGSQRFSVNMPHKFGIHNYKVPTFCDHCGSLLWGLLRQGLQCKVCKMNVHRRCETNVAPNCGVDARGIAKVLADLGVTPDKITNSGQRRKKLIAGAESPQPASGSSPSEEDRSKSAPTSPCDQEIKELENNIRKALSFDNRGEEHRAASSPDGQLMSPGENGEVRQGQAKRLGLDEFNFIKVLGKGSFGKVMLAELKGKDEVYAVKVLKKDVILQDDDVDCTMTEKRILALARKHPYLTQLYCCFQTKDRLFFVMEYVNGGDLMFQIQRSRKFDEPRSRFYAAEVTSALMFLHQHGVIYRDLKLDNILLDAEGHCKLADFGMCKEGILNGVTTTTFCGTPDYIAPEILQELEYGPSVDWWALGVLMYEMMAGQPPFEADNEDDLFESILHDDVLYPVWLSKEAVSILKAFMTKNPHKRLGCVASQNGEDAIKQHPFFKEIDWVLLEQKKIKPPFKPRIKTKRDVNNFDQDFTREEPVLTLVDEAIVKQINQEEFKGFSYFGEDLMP

[15] = molecular target: Receptor-type tyrosine-protein kinase FLT3 (Homo sapiens) (UniProt P36888); assay: Inhibition of FLT3 (unknown origin) assessed as residual activity at 10 uM relative to control
[16] = molecular target: Mitogen-activated protein kinase 9 (Homo sapiens) (UniProt P45984); assay: Inhibition of human JNK2alpha2 assessed as residual activity at 1 uM relative to control
Sequence of Mitogen-activated protein kinase 9 (Homo sapiens) (P45984 whole entry, looked up): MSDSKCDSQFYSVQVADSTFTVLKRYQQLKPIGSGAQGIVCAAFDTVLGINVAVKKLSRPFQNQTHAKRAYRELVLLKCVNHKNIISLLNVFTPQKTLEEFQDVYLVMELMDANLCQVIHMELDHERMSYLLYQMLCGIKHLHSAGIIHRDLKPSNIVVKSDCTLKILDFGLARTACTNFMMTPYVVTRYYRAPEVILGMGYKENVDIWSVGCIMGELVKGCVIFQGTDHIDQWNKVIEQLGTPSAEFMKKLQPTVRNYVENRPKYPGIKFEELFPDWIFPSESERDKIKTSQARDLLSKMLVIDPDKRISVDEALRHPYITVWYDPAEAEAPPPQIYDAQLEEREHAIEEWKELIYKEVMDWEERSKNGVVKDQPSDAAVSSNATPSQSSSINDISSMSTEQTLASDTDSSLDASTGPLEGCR

[17] = molecular target: Protein-tyrosine kinase 6 (Homo sapiens) (UniProt Q13882); assay: Inhibition of human BRK assessed as residual activity at 1 uM relative to control
[18] = molecular target: Casein kinase II (Homo sapiens) (UniProt P67870+P68400+P19784); assay: Inhibition of CK2-mediated Wnt signaling in human MCF7 cells assessed as reduction of beta-catenin level at 1 uM after 15 mins by Western blot analysis; type: cell-based
Procedure, shortened: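 MCF7 cells were grown at 37 °C and 5% CO2 in DMEM with 10% heat-inactivated FBS and penicillin/streptomycin. Cells were exposed to 1 µM for the indicated times, with DMSO as the untreated control. Extracts were made in urea lysis buffer, and 20–40 µg protein was run on 10% SDS–PAGE. Blots were probed with primary antibodies (1:1000, overnight, 4 °C) and read by ECL, with β-actin as loading control.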

HT-29 = assay: Antiproliferative activity against human HT-29 cells after 3 days by SRB assay; type: functional, cell-based; conditions: HT-29, 72 h; procedure, shortened: as §2
[19] = molecular target: RAF proto-oncogene serine/threonine-protein kinase (Homo sapiens) (UniProt P04049); assay: Inhibition of RAF1 (unknown origin) assessed as residual activity at 1 uM relative to control
[20] = molecular target: Ephrin type-B receptor 3 (Homo sapiens) (UniProt P54753); assay: Inhibition of human EphB3 assessed as residual activity at 1 uM relative to control
[21] = molecular target: Tyrosine-protein kinase CSK (Homo sapiens) (UniProt P41240); assay: Inhibition of human CSK assessed as residual activity at 1 uM relative to control
Sequence of Tyrosine-protein kinase CSK (Homo sapiens) (P41240 2-450 limits assumed): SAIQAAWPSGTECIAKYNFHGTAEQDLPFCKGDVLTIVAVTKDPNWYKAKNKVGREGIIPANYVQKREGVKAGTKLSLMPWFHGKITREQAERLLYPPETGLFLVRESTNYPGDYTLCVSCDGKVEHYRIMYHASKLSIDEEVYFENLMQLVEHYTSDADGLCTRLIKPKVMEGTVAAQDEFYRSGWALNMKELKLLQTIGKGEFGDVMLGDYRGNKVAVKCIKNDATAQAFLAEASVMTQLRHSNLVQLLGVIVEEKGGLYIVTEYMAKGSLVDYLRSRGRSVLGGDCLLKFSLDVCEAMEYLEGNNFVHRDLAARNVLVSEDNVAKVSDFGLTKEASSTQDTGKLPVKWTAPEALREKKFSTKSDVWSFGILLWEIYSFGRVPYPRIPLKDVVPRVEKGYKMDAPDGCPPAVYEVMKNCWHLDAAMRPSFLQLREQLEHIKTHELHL

[22] = molecular target: Tyrosine-protein kinase receptor TYRO3 (Homo sapiens) (UniProt Q06418); assay: Inhibition of human Rse assessed as residual activity at 1 uM relative to control
[23] = molecular target: Activin receptor type-1B (Homo sapiens) (UniProt P36896); assay: Inhibition of human ALK4 assessed as residual activity at 1 uM relative to control
[24] = molecular target: Serine/threonine-protein kinase TBK1 (Homo sapiens) (UniProt Q9UHD2); assay: Inhibition of human TBK1 assessed as residual activity at 1 uM relative to control

O=C1Nc2ncccc2/C1=C1/Nc2ncccc2C1=O
Activity [1]: 87% | Activity (MCF7): 21.21% | Activity [2]: 67% | Activity [3]: 63% | GI50 [4]: 1390 nM | GI50 (BT-549): 1600 nM | Activity [5]: 84% | Activity [6]: 107% | Activity [7]: 64% | Activity [8]: 99% | GI50 (NCI-H322M): 282 nM | IC50 [9]: 60 nM | Activity [10]: 93% | Activity [11]: 118% | Activity [12]: 110% | Activity [13]: 116% | Activity [14]: 87% | Activity [15]: 86% | Activity [16]: 101% | Activity [17]: 102% | inhibition [18]: Active | IC50 (HT-29): 2000 nM | Activity [19]: 97% | Activity [20]: 123% | Activity [21]: 122% | Activity [22]: 93% | Activity [23]: 106% | Activity [24]: 120%
